Here are results for 16 compounds from ChEMBL document CHEMBL1926565, “Synthesis, antiproliferative activities and telomerase inhibition evaluation of novel asymmetrical 1,2-disubstituted amidoanthraquinone derivatives” (Eur J Med Chem, 2012).

Structures are written as SMILES. Calls of active or inactive are those of the source. No cut-off for these calls is given here. Bounds are passed on as bounds.

For orientation: residual activity means the signal under treatment as a percentage of the control signal. For orientation: IC50 means the concentration at which inhibition is half-maximal.

Assay [1] in a line: Growth of human H1299 cells at 1 uM after 48 hrs by MTT assay. The conditions noted are these: NCI-H1299, 48 h. On the technique in general: Formazan colour is commonly taken as a measure of viable cells.
A short description of assay [2]: Growth of human H1299 cells at 10 uM after 48 hrs by MTT assay. The settings on record: NCI-H1299, 48 h.
Assay [3] deals with Telomerase reverse transcriptase (Homo sapiens) (UniProt O14746). The assay can be described thus: Residual activity of human TERT in H1299 cells at 1 uM after 24 hrs by SEAP reporter gene assay. In general terms: Reporter assays use an easily measured gene product as a stand-in for the process of interest.
Sequence of Telomerase reverse transcriptase (Homo sapiens) (O14746 whole entry): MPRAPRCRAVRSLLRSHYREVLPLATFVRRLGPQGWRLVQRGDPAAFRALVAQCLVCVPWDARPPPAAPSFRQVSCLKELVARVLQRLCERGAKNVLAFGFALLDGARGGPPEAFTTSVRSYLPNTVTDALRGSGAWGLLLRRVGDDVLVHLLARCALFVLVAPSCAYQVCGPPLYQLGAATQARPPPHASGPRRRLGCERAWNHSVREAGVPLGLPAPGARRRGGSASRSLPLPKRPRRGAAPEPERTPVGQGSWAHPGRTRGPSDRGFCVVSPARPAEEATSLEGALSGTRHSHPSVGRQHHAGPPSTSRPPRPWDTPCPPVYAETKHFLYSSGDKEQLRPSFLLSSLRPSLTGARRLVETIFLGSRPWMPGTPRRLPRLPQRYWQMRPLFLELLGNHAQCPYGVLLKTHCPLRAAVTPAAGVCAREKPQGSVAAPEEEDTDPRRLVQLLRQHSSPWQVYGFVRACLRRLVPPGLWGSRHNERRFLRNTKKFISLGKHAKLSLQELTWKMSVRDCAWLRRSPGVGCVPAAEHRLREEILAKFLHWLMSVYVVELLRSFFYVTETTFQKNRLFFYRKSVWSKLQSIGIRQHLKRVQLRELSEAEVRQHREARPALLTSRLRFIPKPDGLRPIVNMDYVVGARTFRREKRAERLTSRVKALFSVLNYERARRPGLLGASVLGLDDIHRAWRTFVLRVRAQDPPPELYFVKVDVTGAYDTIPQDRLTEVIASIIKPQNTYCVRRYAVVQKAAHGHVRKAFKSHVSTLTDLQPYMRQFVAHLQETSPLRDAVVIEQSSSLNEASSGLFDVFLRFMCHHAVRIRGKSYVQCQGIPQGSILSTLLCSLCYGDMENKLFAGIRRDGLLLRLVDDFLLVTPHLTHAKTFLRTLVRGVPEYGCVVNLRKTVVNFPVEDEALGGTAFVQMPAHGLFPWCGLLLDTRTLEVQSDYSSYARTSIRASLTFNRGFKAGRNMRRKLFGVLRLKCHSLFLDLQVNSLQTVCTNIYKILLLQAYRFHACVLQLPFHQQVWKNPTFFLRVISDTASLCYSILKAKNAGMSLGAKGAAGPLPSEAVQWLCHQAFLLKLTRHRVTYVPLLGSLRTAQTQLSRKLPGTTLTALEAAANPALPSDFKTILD
The target is the same in assay [4]. In words: Residual activity of human TERT in H1299 cells at 100 uM after 24 hrs by SEAP reporter gene assay.
Assay [5] shares this target. In words: Inhibition of telomerase activity in human H1299 cell free extract at 10 uM by modified TRAP assay. The method, boiled down:
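TRAP assay using total cell lysate from H1299 lung cancer cells as the telomerase source, with protein measured against BSA standards. Compounds tested at 10 µM. Controls were lysate without inhibitor (positive) and RNase A-treated extract without inhibitor (negative).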

Assay [6] shares this target. The assay can be described thus: Residual activity of human TERT in H1299 cells at 10 uM after 24 hrs by SEAP reporter gene assay.
The subject of assay [7] is PC-3. The assay can be described thus: Cytotoxicity against human PC3 cells after 48 hrs by SRB assay. The assay is classed as functional, cell-based. The conditions noted are these: PC-3, 48 h. Put shortly: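 PC-3 cells grown in RPMI1640 with 10% FBS at 37 °C, 5% CO₂. Seeded in medium with 5% FBS; after 24 h, one plate fixed with 10% TCA as T₀. Compound or 0.1% DMSO vehicle added for 48 h, then TCA fixation and 0.4% SRB in 1% acetic acid. Dye solubilized in 10 mM Trizma base, absorbance read at 515 nm. IC50 is the concentration giving 50% reduction of the protein gain in controls.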
For orientation: The SRB assay estimates cell density from bound dye.

Assay [8] can be described thus: Growth of human H1299 cells at 100 uM 48 hrs by MTT assay. The settings on record: NCI-H1299, 48 h.

Regarding `O=C(CCl)Nc1ccc2c(c1NC(=O)CCCl)C(=O)c1ccccc1C2=O`, the growth, % of control at 1 µM in assay [1] was found to be 103%. This compound displayed a growth, % of control at 10 µM in assay [2] of 79%. Besides, the residual activity was 113% in assay [3], 15% in assay [4] and 92% in assay [6]. Also, the inhibition result in assay [5] is “inactive”. The 50% inhibitory concentration (IC50) in assay [7] turned out to be 1.23 µM. The compound also displayed a growth, % of control at 100 µM in assay [8] of 19%.
On to `O=C(CCCl)Nc1ccc2c(c1NC(=O)CCCl)C(=O)c1ccccc1C2=O`, for which the growth, % of control at 1 µM in assay [1] was 101%. Also, the growth, % of control at 10 µM in assay [2] came out at 83%. Besides, the residual activity amounted to 96% in assay [3], 15% in assay [4] and 94% in assay [6]. Also, the inhibition result in assay [5] is “inactive”. Moreover, in assay [7], the concentration for half-maximal inhibition (IC50) was above 20 µM. The compound also had a growth, % of control at 100 µM in assay [8] of 5%.
The compound `O=C(CCl)Nc1ccc2c(c1NC(=O)c1ccc(C(F)(F)F)cc1)C(=O)c1ccccc1C2=O` gave a growth, % of control at 1 µM in assay [1] of 86%. In assay [2], this compound showed a growth, % of control at 10 µM of 6%. Besides, the residual activity was determined as 85% in assay [3], 6% in assay [4] and 8% in assay [6]. In assay [5], the inhibition result is “inactive”. The compound further showed a 50% inhibitory concentration (IC50) in assay [7] of 6.67 µM. Also, the growth, % of control at 100 µM in assay [8] amounted to 0%.
In the case of `O=C(CCl)Nc1ccc2c(c1NC(=O)COc1ccccc1)C(=O)c1ccccc1C2=O`, the growth, % of control at 1 µM in assay [1] is 101%. For the same compound, the growth, % of control at 10 µM in assay [2] turned out to be 66%. Also, the residual activity in assay [3] was 82%; in assay [4] it was 4%; in assay [6] it was 72%. In addition, in assay [5], the inhibition entry is “inactive”. For the same compound, in assay [7], the IC50 was above 20 µM. Besides, the growth, % of control at 100 µM in assay [8] was found to be 4%.
On to `O=C(CCl)Nc1ccc2c(c1NC(=O)c1cccc(F)c1)C(=O)c1ccccc1C2=O`, for which the growth, % of control at 1 µM in assay [1] came out at 18%. The same compound returned a growth, % of control at 10 µM in assay [2] of 8%. The residual activity in assay [3] came to 26%; in assay [4] it was 0%; in assay [6], 1%. Further, in assay [5], the inhibition result was “inactive”. Besides, the midpoint of inhibition in assay [7], the IC50, lay at 3.48 µM. The compound also came in with a growth, % of control at 100 µM in assay [8] of 1%.
For `Cc1ccc(C(=O)Nc2c(NC(=O)CN3CCSCC3)ccc3c2C(=O)c2ccccc2C3=O)cc1`, the growth, % of control at 1 µM in assay [1] was 85%. In assay [2], this compound came in with a growth, % of control at 10 µM of 69%. The residual activity was found to be 88% in assay [3], 12% in assay [4] and 72% in assay [6]. Further, the inhibition result in assay [5] was “inactive”. It took 19.1 µM to reach half-maximal inhibition in assay [7] (IC50). Further, the growth, % of control at 100 µM in assay [8] worked out at 20%.
As to `Cc1cc(C(=O)Nc2c(NC(=O)CCl)ccc3c2C(=O)c2ccccc2C3=O)c(C)o1`, the growth, % of control at 1 µM in assay [1] was 96%. This compound displayed a growth, % of control at 10 µM in assay [2] of 2%. Further, the residual activity in assay [3] was 81%; in assay [4] it was 0%; in assay [6], 2%. Moreover, the inhibition entry in assay [5] was “inactive”. Besides, the concentration for half-maximal inhibition (IC50) in assay [7] was found to be 4.31 µM. The growth, % of control at 100 µM in assay [8] turned out to be 0%.
In assay [1], `O=C(CCl)Nc1ccc2c(c1NC(=O)Cc1ccc(F)cc1)C(=O)c1ccccc1C2=O` yielded a growth, % of control at 1 µM of 88%. The compound also gave a growth, % of control at 10 µM in assay [2] of 7%. For the same compound, the residual activity is 93% in assay [3], 1% in assay [4] and 8% in assay [6]. Besides, in assay [5], the inhibition entry is “inactive”. The half-maximal inhibitory concentration (IC50) in assay [7] is above 20 µM. The compound further had a growth, % of control at 100 µM in assay [8] of 6%.
In turn, `Nc1c(NC(=O)CCl)ccc2c1C(=O)c1ccccc1C2=O` returned a growth, % of control at 1 µM in assay [1] of 8%. For the same compound, the growth, % of control at 10 µM in assay [2] turned out to be 0%. The residual activity is 15% in assay [3], 13% in assay [4] and 13% in assay [6]. Also, the inhibition entry in assay [5] was “inactive”. The compound also displayed a half-inhibitory concentration (IC50) in assay [7] of 1.65 µM. In addition, in assay [8], the growth, % of control at 100 µM turned out to be 0%.
In turn, `Cc1ccc(C(=O)Nc2c(NC(=O)CN3CCN(c4ccccc4)CC3)ccc3c2C(=O)c2ccccc2C3=O)cc1` had a growth, % of control at 1 µM in assay [1] of 80%. Besides, the growth, % of control at 10 µM in assay [2] amounted to 76%. In addition, the figures for the residual activity in assay [3], in assay [4] and in assay [6] were 93%, 15% and 88%, respectively. Besides, in assay [5], the inhibition entry is “inactive”. The IC50 in assay [7] is above 20 µM. The compound also had a growth, % of control at 100 µM in assay [8] of 23%.
Turning to `O=C(CCl)Nc1ccc2c(c1NC(=O)CSc1ccccc1)C(=O)c1ccccc1C2=O`, the growth, % of control at 1 µM in assay [1] turned out to be 88%. In assay [2], this compound had a growth, % of control at 10 µM of 5%. Further, the residual activity in assay [3] worked out at 80%; in assay [4], 0%; in assay [6] it was 3%. The inhibition result in assay [5] is “inactive”. 5.39 µM corresponded to half-maximal inhibition in assay [7] (IC50). In addition, in assay [8], the growth, % of control at 100 µM worked out at 0%.
As to `O=C(CCl)Nc1ccc2c(c1NC(=O)c1ccc(F)cc1)C(=O)c1ccccc1C2=O`, the growth, % of control at 1 µM in assay [1] was found to be 10%. The compound further yielded a growth, % of control at 10 µM in assay [2] of 4%. In addition, the residual activity in assay [3] turned out to be 11%; in assay [4], 0%; in assay [6], 2%. Besides, the inhibition result in assay [5] was “inactive”. Moreover, the midpoint of inhibition in assay [7], the IC50, lay at 3.14 µM. The growth, % of control at 100 µM in assay [8] turned out to be 0%.
In assay [1], `O=C(CCl)Nc1ccc2c(c1NC(=O)c1cccc(Cl)c1)C(=O)c1ccccc1C2=O` registered a growth, % of control at 1 µM of 89%. This compound gave a growth, % of control at 10 µM in assay [2] of 5%. For the same compound, the residual activity in assay [3] was 80%; in assay [4] it was 3%; in assay [6] it was 6%. Further, the inhibition entry in assay [5] is “inactive”. In addition, in assay [7], 3.51 µM corresponded to half-maximal inhibition (IC50). The compound also gave a growth, % of control at 100 µM in assay [8] of 0%.
Regarding `O=C(CCl)Nc1ccc2c(c1NC(=O)CCCCl)C(=O)c1ccccc1C2=O`, the growth, % of control at 1 µM in assay [1] was 100%. Moreover, the growth, % of control at 10 µM in assay [2] was determined as 116%. In addition, the values for the residual activity in assay [3], in assay [4] and in assay [6] were 108%, 30% and 97%, respectively. Moreover, in assay [5], the inhibition entry is “inactive”. The compound also gave a half-inhibitory concentration (IC50) in assay [7] of 1.12 µM. For the same compound, in assay [8], the growth, % of control at 100 µM was 62%.
`Cc1ccc(C(=O)Nc2c(NC(=O)CN(C)C)ccc3c2C(=O)c2ccccc2C3=O)cc1` yielded a growth, % of control at 1 µM in assay [1] of 106%. In addition, the growth, % of control at 10 µM in assay [2] came to 88%. Also, the residual activity was 99% in assay [3], 9% in assay [4] and 78% in assay [6]. Also, the inhibition result in assay [5] is “inactive”. The compound also displayed an IC50 in assay [7] of 3.92 µM. Besides, the growth, % of control at 100 µM in assay [8] was 0%.
`Cc1ccc(C(=O)Nc2c(NC(=O)CN3CCOCC3)ccc3c2C(=O)c2ccccc2C3=O)cc1`: the growth, % of control at 1 µM in assay [1] turned out to be 81%. Moreover, in assay [2], the growth, % of control at 10 µM turned out to be 56%. The residual activity turned out to be 98% in assay [3], 3% in assay [4] and 54% in assay [6]. Moreover, the inhibition entry in assay [5] is “inactive”. Also, the half-inhibitory concentration (IC50) in assay [7] is above 20 µM. The compound also gave a growth, % of control at 100 µM in assay [8] of 15%.
